Data published in ChEMBL document CHEMBL3526018, “Metabolites of PPI-2458, a selective, irreversible inhibitor of methionine aminopeptidase-2: structure determination and in vivo activity” (Drug Metab Dispos, 2013).
Active and inactive are the calls of the source. The rule behind the calls is not given here.

Experiments:
[1] = target: Methionine aminopeptidase 2 (Homo sapiens) (UniProt P50579); assay: Inhibition of human MetAP2 assessed as remaining enzyme activity after 8 hrs; design: concentration or dose not given beside the values
Procedure, shortened: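 The hMetAP2 assay follows the fraction of active enzyme remaining during an 8 h incubation with inhibitor, relative to an enzyme-only control.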

[2] = target: Methionine aminopeptidase 2 (Homo sapiens) (UniProt P50579); assay: Inhibition of human MetAP2 activity after end of experiment; design: scale not given: the % may be the effect or the level left
[3] = tested on: Liver microsome; assay: Retention time in human liver microsomes treated with at 5 mM PPI-2458 by LC/MS analysis; format: ADME; conditions: 5000 µM
Procedure, shortened: (§1)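 Liver microsomes (pooled male/female) in 100 mM KPO4 pH 7.4 with PPI-2458 (5 mM stock), pre-incubated 5 min at 37°C, then 10 mM NADPH added; 20 min at 37°C with shaking. Time-zero and no-NADPH controls. Quenched with CH3CN; supernatant dried and redissolved in water. Analysed by LC-MS, ESI+ full scan 300–800 amu, C18 column, 10→50% B gradient.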

[4] = Retention time in mouse liver microsomes treated with at 5 mM PPI-2458 by LC/MS analysis; format: ADME; conditions: 5000 µM; procedure, shortened: as §1
[5] = tested on: Rattus norvegicus; assay: Inhibition of MetAP2 level in Sprague-Dawley rat whole blood assessed as free enzyme level at 0.3 mg/kg, iv by ELISA; format: functional, organism-based; design: dose 0.3 mg/kg
Procedure, shortened: (§2)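 Male Sprague-Dawley rats (200-225 g, n=3 per group) were dosed once IV at 0.3 mg/kg or PO at 0.3 or 3.0 mg/kg, in 11% HPCD in water. Blood, liver, lung, thymus and pooled non-mesenteric lymph nodes were taken at ~24 h and lysed or homogenized with NP-40. Free MetAP2 was measured by ELISA and expressed as % of vehicle.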

[6] = tested on: Rattus norvegicus; assay: Inhibition of MetAP2 level in Sprague-Dawley rat lymph nodes assessed as free enzyme level at 0.3 mg/kg, iv by ELISA; format: functional, organism-based; design: dose 0.3 mg/kg; procedure, shortened: as §2
[7] = tested on: Rattus norvegicus; assay: Inhibition of MetAP2 level in Sprague-Dawley rat thymus assessed as free enzyme level at 0.3 mg/kg, iv by ELISA; format: functional, organism-based; design: dose 0.3 mg/kg; procedure, shortened: as §2
[8] = tested on: Rattus norvegicus; assay: Inhibition of MetAP2 level in Sprague-Dawley rat lung assessed as free enzyme level at 0.3 mg/kg, iv by ELISA; format: functional, organism-based; design: dose 0.3 mg/kg; procedure, shortened: as §2
[9] = tested on: Liver microsome; assay: Retention time in rat liver microsomes treated with at 5 mM PPI-2458 by LC/MS analysis; format: ADME; conditions: 5000 µM; procedure, shortened: as §1
[10] = tested on: Liver microsome; assay: Retention time in dog liver microsomes treated with at 5 mM PPI-2458 by LC/MS analysis; format: ADME, Canis lupus familiaris; conditions: 5000 µM; procedure, shortened: as §1
[11] = Retention time in monkey liver microsomes treated with at 5 mM PPI-2458 by LC/MS analysis; format: ADME, Macaca mulatta; conditions: rhesus monkey, 5000 µM; procedure, shortened: as §1
[12] = tested on: Rattus norvegicus; assay: Inhibition of MetAP2 level in Sprague-Dawley rat lung assessed as free enzyme level at 0.3 mg/kg, po by ELISA; format: functional, organism-based; design: dose 0.3 mg/kg; procedure, shortened: as §2
[13] = tested on: Rattus norvegicus; assay: Inhibition of MetAP2 level in Sprague-Dawley rat liver assessed as free enzyme level at 0.3 mg/kg, po by ELISA; format: functional, organism-based; design: dose 0.3 mg/kg; procedure, shortened: as §2
[14] = tested on: Rattus norvegicus; assay: Inhibition of MetAP2 level in Sprague-Dawley rat lymph nodes assessed as free enzyme level at 0.3 mg/kg, po by ELISA; format: functional, organism-based; design: dose 0.3 mg/kg; procedure, shortened: as §2
[15] = tested on: Rattus norvegicus; assay: Inhibition of MetAP2 level in Sprague-Dawley rat thymus assessed as free enzyme level at 0.3 mg/kg, po by ELISA; format: functional, organism-based; design: dose 0.3 mg/kg; procedure, shortened: as §2
[16] = tested on: Rattus norvegicus; assay: Inhibition of MetAP2 level in Sprague-Dawley rat whole blood assessed as free enzyme level at 0.3 mg/kg, po by ELISA; format: functional, organism-based; design: dose 0.3 mg/kg; procedure, shortened: as §2
[17] = tested on: Rattus norvegicus; assay: Inhibition of MetAP2 level in Sprague-Dawley rat liver assessed as free enzyme level at 3 mg/kg, po by ELISA; format: functional, organism-based; design: dose 3 mg/kg; procedure, shortened: as §2
[18] = tested on: Rattus norvegicus; assay: Inhibition of MetAP2 level in Sprague-Dawley rat liver assessed as free enzyme level at 0.3 mg/kg, iv by ELISA; format: functional, organism-based; design: dose 0.3 mg/kg; procedure, shortened: as §2
[19] = tested on: Rattus norvegicus; assay: Inhibition of MetAP2 level in Sprague-Dawley rat lung assessed as free enzyme level at 3 mg/kg, po by ELISA; format: functional, organism-based; design: dose 3 mg/kg; procedure, shortened: as §2
[20] = tested on: Rattus norvegicus; assay: Inhibition of MetAP2 level in Sprague-Dawley rat lymph nodes assessed as free enzyme level at 3 mg/kg, po by ELISA; format: functional, organism-based; design: dose 3 mg/kg; procedure, shortened: as §2
[21] = tested on: Rattus norvegicus; assay: Inhibition of MetAP2 level in Sprague-Dawley rat thymus assessed as free enzyme level at 3 mg/kg, po by ELISA; format: functional, organism-based; design: dose 3 mg/kg; procedure, shortened: as §2
[22] = tested on: Rattus norvegicus; assay: Inhibition of MetAP2 level in Sprague-Dawley rat whole blood assessed as free enzyme level at 3 mg/kg, po by ELISA; format: functional, organism-based; design: dose 3 mg/kg; procedure, shortened: as §2

Chain of Methionine aminopeptidase 2 (Homo sapiens) (P50579 2-478 limits assumed): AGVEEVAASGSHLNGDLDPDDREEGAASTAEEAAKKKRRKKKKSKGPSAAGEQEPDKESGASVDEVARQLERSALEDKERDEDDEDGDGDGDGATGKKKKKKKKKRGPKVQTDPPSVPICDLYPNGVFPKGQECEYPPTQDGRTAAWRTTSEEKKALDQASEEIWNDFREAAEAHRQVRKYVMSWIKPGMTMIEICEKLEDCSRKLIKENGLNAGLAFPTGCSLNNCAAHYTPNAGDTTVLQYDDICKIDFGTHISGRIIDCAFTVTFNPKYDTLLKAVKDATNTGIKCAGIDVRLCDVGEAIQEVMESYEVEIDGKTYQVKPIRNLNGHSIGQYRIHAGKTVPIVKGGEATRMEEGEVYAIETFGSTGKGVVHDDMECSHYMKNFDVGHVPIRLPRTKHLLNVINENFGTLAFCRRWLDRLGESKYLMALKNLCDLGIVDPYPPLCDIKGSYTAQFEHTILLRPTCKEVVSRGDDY

Row | Activity [1] [%] | Retention_time [3] [min] | Retention_time [4] [min] | Retention_time [9] [min] | Retention_time [10] [min] | Retention_time [11] [min] | Structure (SMILES) | inhibition [5] | inhibition [6] | inhibition [7] | inhibition [8] | inhibition [12] | inhibition [13] | inhibition [14] | inhibition [15] | inhibition [16] | inhibition [17] | inhibition [18] | inhibition [19] | inhibition [20] | inhibition [21] | other results
1 | 58 | 20.1 | 20.1 | 20.1 | 20.1 | 20.1 | CO[C@@H]1[C@H](OC(=O)N[C@@H](C(N)=O)C(C)C)CC[C@]2(CO2)[C@H]1[C@@]1(C)O[C@@H]1C[C@@H]1OC1(C)C | Active | Active | Active | Active | inactive | inactive | inactive | inactive | inactive | Active | Active | Active | Active | Active | Activity [2]: 40%; inhibition [22]: Active
2 | 10 | 20.8 | 20.8 | 20.8 | 20.8 | 20.8 | CO[C@@H]1[C@H](OC(=O)N[C@@H](C(N)=O)C(C)C)CC[C@]2(CO2)[C@H]1[C@@]1(C)O[C@@H]1C[C@H]1OC1(C)C | Active | Active | Active | Active | inactive | inactive | inactive | inactive | inactive | Active | Active | Active | Active | Active | Activity [2]: 90%; inhibition [22]: Active

Second part, the compound before the results:

Row | Structure (SMILES) | Activity [1] [%] | Retention_time [3] [min] | Retention_time [4] [min] | Retention_time [9] [min] | Retention_time [10] [min] | Retention_time [11] [min] | inhibition [5] | inhibition [6] | inhibition [7] | inhibition [8] | inhibition [12] | inhibition [13] | inhibition [14] | inhibition [15] | inhibition [16] | inhibition [17] | inhibition [18] | inhibition [19] | inhibition [20] | inhibition [21] | other results
3 | CO[C@@H]1[C@H](OC(=O)N[C@@H](C(N)=O)C(C)(C)O)CC[C@]2(CO2)[C@H]1[C@@]1(C)O[C@@H]1C[C@@H]1OC1(C)C | 39 | – | – | – | – | – | – | – | – | – | – | – | – | – | – | – | – | – | – | – | –
4 | CO[C@@H]1[C@H](OC(=O)N[C@@H](C(N)=O)C(C)(C)O)CC[C@]2(CO2)[C@H]1[C@@]1(C)O[C@@H]1C[C@H]1OC1(C)C | 6 | – | – | – | – | – | – | – | – | – | – | – | – | – | – | – | – | – | – | – | –
5 | CO[C@@H]1[C@H](OC(=O)N[C@@H](C(N)=O)C(C)C)CC[C@]2(CO2)[C@H]1[C@@]1(C)O[C@@H]1CCC(C)(C)O | 90 | – | – | – | – | – | – | – | – | – | – | – | – | – | – | – | – | – | – | – | –
6 | CO[C@@H]1[C@H](OC(=O)N[C@@H](C(N)=O)C(C)(C)O)CC[C@]2(CO2)[C@H]1[C@@]1(C)O[C@@H]1CC=C(C)C | 1 | 26.7 | 26.7 | 26.7 | 26.7 | 26.7 | Active | Active | Active | Active | Active | Active | Active | Active | Active | Active | Active | Active | Active | Active | inhibition [22]: Active
7 | CO[C@@H]1[C@H](OC(=O)N[C@@H](C(N)=O)C(C)C)CC[C@]2(CO2)[C@H]1[C@@]1(C)O[C@@H]1C/C=C(\C)CO | 9 | 17.6 | 17.6 | 17.6 | 17.6 | 17.6 | Active | Active | Active | Active | inactive | inactive | inactive | inactive | inactive | Active | Active | Active | Active | Active | Activity [2]: 90%; inhibition [22]: Active
